Molecules are shown by their SMILES. pIC50: −log10 of the molar value.

What all share (type): functional, cell-based
For one assay, the system named is T47D. Kind of assay: Cytotoxicity against human T47D cells assessed as decrease in cell viability after 48 hrs by MTT assay. In outline:
(§1)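 Cells grown in DMEM Glutamax with 10% FBS, 2.5 μg/mL fungizone, 100 IU/mL penicillin and 100 μg/mL streptomycin. Seeded at 3.3 × 10^4 cells/mL and left 24 h (37 °C, 5% CO2) to adhere. Pure compounds added as dilutions from 50 to 0.003 μg/mL for 48 h. MTT 0.5 mg/mL for 3 h, formazan dissolved in DMSO, absorbance read at 550 nm. Triplicates averaged; IC50 taken from dose–response curves.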

The next assay deals with MG-63. Kind of assay: Cytotoxicity against human MG63 cells assessed as decrease in cell viability after 48 hrs by MTT assay. As to conditions: MG-63, 48 h. An outline of the steps:
as §1
On the technique in general: Tetrazolium dyes change colour on reduction, which living cells bring about.

Another assay deals with RKO. As to the kind of experiment: Cytotoxicity against human RKO cells assessed as decrease in cell viability after 48 hrs by MTT assay. In outline: as §1

Take `CCCCCCC(Cl)CCCCCc1c(O)cc(CCCCCCC(Cl)CCCC)cc1O[C@@H]1OC[C@@H](O)[C@H](O)[C@H]1O` (some centres undefined): the pIC50 (commonly −log10 of the IC50, conventionally taken in molar units) in the assay on T47D is 4.66; in the assay with MG-63 it was 4.41; in the assay with RKO, 4.40.

Take `CCCCCCCCCC(Cl)CCCCCc1cc(O)c(CCCCCC(Cl)CCCCCC)c(O[C@@H]2OC[C@@H](O)[C@H](O)[C@H]2O)c1` (some centres undefined): the pIC50 in the assay on T47D, with MG-63 and with RKO was less than 5.00 throughout.

Consider `CCCCCCC(Cl)CCCCCc1cc(O)c(CCCCCC(Cl)CCCCCC)c(O[C@@H]2OC[C@@H](O)[C@H](O)[C@H]2O)c1` (some centres undefined), for which the negative-log IC50 (pIC50) in the assay with T47D, in the assay with MG-63 and in the assay on RKO was less than 5.00 throughout.

Turning to `CCCCCCCC(Cl)(Cl)CCCCCc1cc(O)c(CCCCCC(Cl)CCCCCC)c(O[C@@H]2OC[C@@H](O)[C@H](O)[C@H]2O)c1` (some centres undefined), the pIC50 was 4.22 with T47D, less than 5.00 in the assay with MG-63 and less than 5.00 with RKO.

Take `CCCCCCCC(Cl)CCCCCc1cc(O)c(CCCCCC(Cl)CCCCCC)c(O[C@@H]2OC[C@@H](O)[C@H](O)[C@H]2O)c1` (some centres undefined): the figures for the pIC50 in the assay with T47D, with MG-63 and in the assay on RKO were 4.64, 4.66 and 4.40, respectively.

As to `CCCCCCCCC(Cl)CCCCCc1cc(O)c(CCCCCC(Cl)CCCCCC)c(O[C@@H]2OC[C@@H](O)[C@H](O)[C@H]2O)c1` (some centres undefined), the pIC50 with T47D, with MG-63 and in the assay on RKO was less than 5.00 each time.

For `CCCCCCCCCCCCCc1cc(O)c(CCCCCC(Cl)CCCCCC)c(O[C@@H]2OC[C@@H](O)[C@H](O)[C@H]2O)c1` (some centres undefined), the pIC50 in the assay on T47D, in the assay on MG-63 and in the assay on RKO was less than 5.00 each time.

For the compound `CCCCCCCCCCCc1cc(O)c(CCCCCC(Cl)CCCCCC)c(O[C@@H]2OC[C@@H](O)[C@H](O)[C@H]2O)c1` (some centres undefined), the pIC50 in the assay with T47D, in the assay with MG-63 and in the assay on RKO was less than 5.00 throughout.

(Values after ChEMBL document CHEMBL4000159, “Bartolosides E-K from a Marine Coccoid Cyanobacterium” (J Nat Prod, 2016).)
